According to PMC10172704 (Poultry Science, 2023):
Ends that are not written are not given here.

How the values were obtained:
Test in all cases: Microdilution broth MIC/MBC
Conditions in all cases: synthesized identified peptides
S. aureus ATCC 29213 = type: cell-based, Staphylococcus aureus
Procedure, shortened: (§1)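 Broth microdilution per CLSI guideline, modified. Strains grown 18 h on tryptic soy agar, adjusted to 0.5 McFarland, then diluted in 0.85% NaCl to about 5 × 10^5 CFU/mL final. Suspension mixed with test compound in microplate wells and incubated 37°C, 18 h. Growth inhibition read at 600 nm. Positive control: 20 µg/mL kanamycin. Experiments done 3 times.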

B. cereus DMST 5040 = type: cell-based, Bacillus cereus
Procedure, shortened: as §1

S. Typhimurium TISTR 292 = type: cell-based, Salmonella typhimurium
Procedure, shortened: as §1

E. coli TISTR 780 = type: cell-based
Procedure, shortened: as §1

Row | Sequence | MIC (S. aureus ATCC 29213) [mM] | MIC (B. cereus DMST 5040) [mM] | MIC (S. Typhimurium TISTR 292) [mM] | MIC (E. coli TISTR 780) [mM]
1 | CASALLGA [CASALLGA] | 4 | 4 | 4 | >4
2 | HAAHTTGLGGPF [HAAHTTGLGGPF] | >4 | >4 | >4 | >4
3 | KGGDLGLFEPTL [KGGDLGLFEPTL] | 2 | 2 | 2 | >4
4 | VTLKVPGVTL [VTLKVPGVTL] | >4 | >4 | >4 | >4
5 | KVLPLPFGGRSPGGGA [KVLPLPFGGRSPGGGA] | >4 | >4 | >4 | >4
